Assays:
EAE = EAE mouse model of MS; format: in vivo, C57BL/6 female mice; conditions: 50 µg free GpG on days 5, 10, and 15
2D2 CD4+ T cells = assay: DC/2D2 T cell co-culture, T cell proliferation; format: cell-based, mice; conditions: 48 hours co-culture, dye dilution
Outline: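 Splenic CD11c+ DCs from female C57BL/6 mice were isolated by positive selection and plated at 100,000/well in RPMI 1640 with 10% FBS at 37°C and 5% CO2. They were stimulated with CpG (5 µg/mL) plus complex or free controls for 24 h. Splenic CD4+ T cells from 2D2 mice were isolated by negative selection and labelled with eFluor 670 dye. They were co-cultured with the DCs for 48 h, then stained with DAPI and anti-CD4, and dye dilution was read by flow cytometry.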

| Substance | therapeutic effect relative to untreated mice (EAE) | CD4+ T cell proliferation (2D2 CD4+ T cells) |
| --- | --- | --- |
| 5’-TGACTGTGAAGGTTAGAGATGA-3’ (DNA TGACTGTGAAGGTTAGAGATGA; chemistry not given here) [GpG] | no therapeutic effect | – |
| 5’-TCCATGACGTTCCTGACGTT-3’ [CpG] | – | did not cause any proliferation |

Source: paper PMC5189983 (Biomaterials, 2016)
